ZTA DNA inh: blocks Epstein-Barr virus ZTA, an EBNA-1 counter-screen. P03206. ZTA-DNA binding, fluorescence polarization. inhibition, % at 11 µM. hit rate 0.15% among 320,000; in the data active means inhibition above about 33%
Target sequence (P03206 whole entry, looked up): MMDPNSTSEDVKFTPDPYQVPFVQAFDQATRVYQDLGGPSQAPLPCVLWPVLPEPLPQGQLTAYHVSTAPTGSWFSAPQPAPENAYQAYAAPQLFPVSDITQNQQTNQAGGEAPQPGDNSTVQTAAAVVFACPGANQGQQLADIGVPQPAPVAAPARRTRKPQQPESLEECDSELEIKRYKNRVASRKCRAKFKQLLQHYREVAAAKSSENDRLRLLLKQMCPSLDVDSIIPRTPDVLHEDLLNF
LANA-H2A inh: blocks KSHV LANA binding to histone H2A/H2B. Q9QR71. cell-free LANA-H2A/H2B peptide, fluorescence polarization. inhibition, % (concentration not given with the values). hit rate 0.6% among 320,000; in the data active means inhibition mostly above about 10%, no sharp cut-off; inactive means mostly below about 6.7%
Bfl-1 A1 inh: inhibitors of the anti-apoptotic protein A1, read as caspase activation; MEF A1-2A-BIM cells, Caspase-Glo 3/7 luminescence, 3 h; percent of clofoctol response, vehicle zero; hit rate 0.066% among 330,000; caspase activation, % (test concentration not listed);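 active means over half of replicate activation scores above 10%, or exactly half above 10 with the replicate mean above 10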
CSN deneddyl inh: inhibitors of human CSN-mediated cullin deneddylation | Q92905 | Purified CSN, SCF-Nedd8-OG deneddylation, fluorescence polarization | inhibition, % at 12.5 µM | hit rate 0.38% among 360,000;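 active means pattern-corrected inhibition above about 35%, with an unprinted fluorescence ratio check between 0.5 and 1.5, limit read from the data, passing the limit was not always enough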
Target sequence (Q92905 whole entry, looked up, one chain of several): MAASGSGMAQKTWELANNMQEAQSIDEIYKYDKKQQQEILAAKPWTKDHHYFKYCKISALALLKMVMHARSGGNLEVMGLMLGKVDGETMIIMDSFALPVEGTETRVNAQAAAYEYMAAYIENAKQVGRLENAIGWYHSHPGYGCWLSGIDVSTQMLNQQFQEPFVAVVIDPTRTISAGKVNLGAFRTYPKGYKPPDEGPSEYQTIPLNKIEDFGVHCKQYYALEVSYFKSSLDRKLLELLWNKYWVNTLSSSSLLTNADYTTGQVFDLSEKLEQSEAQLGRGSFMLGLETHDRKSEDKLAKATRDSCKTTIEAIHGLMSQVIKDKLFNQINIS
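Material: purified human Csn5 enzyme expressed in HEK293T cells / Medium: Tris buffer pH 7.5, NaCl, DTT, Tween-20, trehalose, ovalbumin / Compound dosing: 12.5 µM single point / Schedule: 90 min incubation of compound, enzyme and substrate at room temperature / Signal: fluorescence polarization of the substrate / Control set: no-enzyme wells high, enzyme-with-substrate wells low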
HNF4A DNA FP: change in binding of human HNF4 alpha to DNA; P41235; HNF4a-FITC DNA binding, fluorescence polarization, 1 h; activity change, % at 10 µM; hit rate 0.3% among 360,000; in the data active means activity change above about 30%, passing the limit was not always enough
EBNA-1 inhibitor: blocks EBNA-1 binding to DNA | EBNA-1 DNA binding, fluorescence polarization | inhibition, % at 14.8 µM | hit rate 0.34% among 300,000; in the data active means inhibition above about 28%
Hits are given with their value; – = inactive; · = no result given; + = active, no number. Most compounds without a hit are left out; they make up all but 1.5% or so of the library.

SMILES	ZTA DNA inh	LANA-H2A inh	Bfl-1 A1 inh	CSN deneddyl inh	HNF4A DNA FP	EBNA-1 inhibitor
COc1ccc(NC(=O)Cn2cnc3ccccc3c2=O)cc1OC	–	–	–	–	–	–
CCOC(=O)C1=CC[C@@H](c2cc(OC)c(OC)c(OC)c2)N(S(=O)(=O)c2ccc(C)cc2)[C@H]1C(=O)OCC	·	–	–	–	–	·
CCOc1ccc(N2C(=O)CNC2=S)cc1	–	–	–	–	–	–
CC(C)C[C@H]1CNC(=S)N1C[C@H]1CCCN1C[C@H](CC(C)C)N1C[C@H](Cc2ccccc2)N(CCc2ccccc2)C1=S	·	·	·	110.1	–	·
C#CCOCCOCCOCCNc1nc(N2CCN(C(=O)[C@H](Cc3cc4ccccc4[nH]3)n3cc([C@@H](N)C(C)CC)nn3)CC2)nc(N2CCN(C(=O)[C@H](Cc3cc4ccccc4[nH]3)n3cc([C@@H](N)Cc4ccc(O)cc4)nn3)CC2)n1 (stereo partly drawn)	55	–	–	·	·	46
COC(=O)c1c(C)[nH]c(C(=O)OCC(=O)c2c(N)n(CC(C)C)c(=O)n(C)c2=O)c1C	·	–	–	–	–	·
COc1ccc(-c2nc3ccccc3c(=O)n2CCCN2CCOCC2)cc1	–	16	–	–	–	–
COc1ccc(CC(=O)Nc2ccc(F)c(F)c2F)cc1S(=O)(=O)N1CCOCC1	–	140	–	–	–	·
CC(C)C(=O)NC(=S)/C=C1/N(C)c2ccccc2C1(C)C	–	–	–	48.0	69.2	–
Cc1noc(C)c1COc1ccc(C(=O)OCC(=O)N2CC3(C)CC2CC(C)(C)C3)cc1 (stereo not drawn)	–	–	–	37	–	–
Cc1cccn2c(=O)c3cc(C(=O)NC4CCCC4)c(=N)n(CCc4ccccc4)c3nc12	–	14	–	–	–	–
Cc1ccc(S(=O)(=O)NCCC(=O)Oc2ccc3ccc(=O)oc3c2)cc1	–	–	–	41	–	–
O=S(=O)(N/N=C1/CCCc2ccccc21)c1ccc(Br)cc1	–	–	–	–	–	–
O=C(N/N=C/c1ccc(OCC(=O)N2CCCC2)cc1)C(=O)NC1CC1	–	26	–	–	–	–
CSc1ccc(CC(=O)N2CCC(n3nccc3NC(=O)C3CC3)CC2)cc1	–	–	–	–	–	–
O=C(Nc1ccccc1N1CCCCC1)c1ccccc1F	–	–	–	–	–	–
COc1cc(/C=N/NC(N)=S)ccc1OCC(=O)Nc1ccc(C)cc1	34	–	–	–	–	47
Nc1ccc2c(c1)C(O)c1cccc(C(=O)O)c1-2 (stereo not drawn)	·	·	·	–	–	·
CCn1c(SCC(=O)c2ccccc2)nnc1-c1cccnc1	–	–	–	–	36	–
CC(/C=C/c1ccc(N(C)C)cc1)=N\N=C(/N)SC1CC(=O)N(c2ccc(C(=O)O)cc2)C1=O (stereo not drawn)	–	–	–	–	40	–
COc1ccc(N=Cc2c(O)n(-c3cccc(C)n3)c(=O)c3ccccc23)c(OC)c1	–	–	–	–	–	–
COc1cc(CN2CCc3ccccc3C2)ccc1O	–	–	33	–	–	–
COC(=O)Oc1cncc(C(=O)O)c1	–	–	–	–	–	–
CCOC(=O)C1CCCCN1S(=O)(=O)c1ccc2c(c1)CC(C)N2C(=O)C1CCC1 (stereo not drawn)	–	–	–	–	–	–
CC(=O)Nc1cccc(OCC(O)Cn2cnc3ccccc32)c1 (stereo not drawn)	–	–	–	58	–	–
SMILES	ZTA DNA inh	LANA-H2A inh	Bfl-1 A1 inh	CSN deneddyl inh	HNF4A DNA FP	EBNA-1 inhibitor
Cn1cccc1C(C#N)(CC#N)c1cccc(F)c1C#N (stereo not drawn)	–	–	–	101	–	–
O=C(O)COc1ccccc1/C=C1\C(=O)Nc2ccc(Br)cc21	–	–	5.3	–	–	–
CC(=O)c1ccc(NC(=O)CCOc2cc(C)ccc2C)cc1	–	–	–	–	–	–
COc1ccc(CCNC(=O)[C@H](C)NC(=O)N2CCn3c2nc2ccccc23)cc1OC	–	–	–	–	–	–
CCc1cc(C(=O)N2CCN(S(=O)(=O)c3cc(C)ccc3C)CC2)sc1C	–	–	–	–	–	·
CC1CCC(C(C)C)C(OC(=O)Cn2c(-c3ccc(F)cc3)[n+](C)c3ccccc32)C1 (stereo not drawn)	–	·	–	–	–	–
O=C(Nc1ccc([N+](=O)[O-])cc1Br)c1cc2ccccc2nc1Cl	–	–	–	–	–	–
COc1cc(O)ccc1C=O	–	–	–	–	–	–
CCCNC(=O)C1CCN(S(=O)(=O)c2ccc3[nH]c(=O)ccc3c2)CC1	–	20	–	–	–	–
Cc1cc(NCCCOC(C)C)n2c(nc3ccccc32)c1C#N	–	–	–	52	–	–
O=C(CNC(=O)c1ccccc1F)NCCN1C(=O)S/C(=C\c2ccc3c(c2)OCO3)C1=O	–	28.0	–	–	–	·
Cc1ccc(OCC(=O)N/N=C\c2ccc(O)c([N+](=O)[O-])c2)c([N+](=O)[O-])c1	–	13	–	–	–	–
Cc1cc(Nc2ccc(F)cc2)n2nc(C)nc2n1	–	–	–	–	–	–
Cn1c(N)c(NC(=S)NC2CCCCC2)c(=O)n(C)c1=O	·	·	·	–	–	·
CSc1cccc(NC(=O)CNC(=O)C2CCCCC2)c1	–	–	–	–	–	–
CCOc1ccc(C(=O)NC(C)C2COc3ccccc3O2)cc1 (stereo not drawn)	–	36	–	–	–	–
CC(OC(=O)Cc1c(F)cccc1Cl)C(=O)NC1(C#N)CCCCC1 (stereo not drawn)	–	–	–	–	–	–
Cc1sc2nc(-c3ccc(Br)cc3)oc(=O)c2c1C	–	–	–	–	–	–
CCCCCCCc1c(O)nc(SCC(=O)O)[nH]c1=O	–	48	–	–	–	–
CNc1cncc(C(=O)O)c1	–	–	–	–	–	42
O=C(COC(=O)CCc1nc2ccccc2c(=O)[nH]1)Nc1ccccc1	·	24.4	–	–	–	·
COc1ccccc1CNC(=O)CCNS(=O)(=O)c1ccc2c(c1)oc(=O)n2C	–	–	–	–	–	–
CCc1ccc(Nc2n[n+](-c3ccccc3)c(-c3ccc(OCc4ccccc4)cc3)s2)cc1	–	–	–	–	–	–
COc1ccc(-c2csc(COC(=O)C(C)(C)C)n2)cc1	–	–	–	105	–	–
O=C(Nc1ccc(-c2nc3ccccc3s2)cc1)C1=COCCO1	–	–	–	–	–	43
CCN(C[C@H]1N[C@@](CC)(C(=O)OC)[C@H]2C(=O)N(Cc3ccccc3)C(=O)[C@@H]12)S(=O)(=O)c1ccc(C)cc1	·	+	–	–	–	·
COc1ccc(OCC(=O)Nc2cc(-c3nn4c(C)nnc4s3)ccc2C)cc1	–	–	–	–	42.2	–
COC(=O)CSC1=C(C#N)C(c2ccc3c(c2)OCO3)C2=C(CCCC2=O)N1 (stereo not drawn)	–	–	–	–	–	–
COc1ccc2nc(NC(=O)CSC(C)C(=O)Nc3cc(C)on3)sc2c1 (stereo not drawn)	–	17	–	–	–	–
